Source: PMC3304489 (Biochemical Journal, 2012)

System: MALT1
Experiment: Effect of buffer additives on MALT1 activity
Format: biochemical, human
Conditions: 50 mM Hepes, 100 mM NaCl, 0.9 M sodium citrate, pH 7.5, supplemented with additive (Figure 2C and results not shown)
Method in brief: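 Recombinant human MALT1, expressed in E. coli and Ni-NTA purified, used as full-length (150 nM) and as His-tagged catalytic domain (residues 329–566, 4 μM). Each was assayed in 50 mM Hepes, 100 mM NaCl, 0.9 M sodium citrate (pH 7.5) with the indicated additives. Experiments were repeated three times, and mean ± S.E.M. is reported.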

SMILES	effect of buffer additive on the activity of MALT1 (in words)
c1cnc2c(c1)ccc1cccnc12 [1,10-phenanthroline]	no substantial effect
O=C(O)CN(CCN(CC(=O)O)CC(=O)O)CC(=O)O [EDTA]	no substantial effect
[Ca+2].[Cl-].[Cl-] [CaCl2]	no substantial effect
O[C@@H](CS)[C@@H](O)CS (racemic) [DTT, dithiothreitol]	activity was enhanced
